Data: ChEMBL document CHEMBL3045677, “Sulfonamide-1,2,4-thiadiazole derivatives as antifungal and antibacterial agents: synthesis, biological evaluation, lipophilicity, and conformational studies” (2010)
Values after ≈ are worked out from the molar mass of the structure shown.

The molecules below were run on Escherichia coli (assay: Antibacterial activity against Escherichia coli ATCC 35210 at […] degC measured after 72 hr by microdilution method). Conditions: ATCC 35210, 72 h.
Type: functional
Method in brief: (§1)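 Bactericidal endpoint: after the 24 h broth microdilution (1.0×10⁴ CFU per well, LB broth, […] °C), wells were serially subcultured into plates of fresh broth and incubated a further 72 h. MBC was the lowest concentration with no visible growth, taken as 99.5% killing of the original inoculum.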

| SMILES | MBC [µM] |
| --- | --- |
| COc1cc(Cc2nnc(Nc3ccc([N+](=O)[O-])cc3)s2)c(S(=O)(=O)N2CCCC2)cc1OC | 39.6 (≈ 20 µg/mL) |

Each molecule was assayed on Micrococcus flavus (assay: Antibacterial activity against Micrococcus flavus ATCC 10240 at […] degC measured after 24 hr by microdilution method). Conditions: ATCC 10240, 24 h.
Type: functional
Method in brief: (§2)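 Bacteria suspended in sterile saline at 1.0×10⁵ CFU/ml and added at 1.0×10⁴ CFU per well to LB broth with compound (1 mg/ml) in 96-well plates. Incubated 24 h at […] °C. MIC was the lowest concentration without visible growth under a binocular microscope. OD 655 nm was read against a blank and a positive control.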

| MIC [µM] | SMILES |
| --- | --- |
| 19.8 (≈ 10 µg/mL) | COc1cc(Cc2nnc(Nc3ccc([N+](=O)[O-])cc3)s2)c(S(=O)(=O)N2CCCC2)cc1OC |

These molecules were tested on Bacillus cereus (assay: Antibacterial activity against clinical isolate Bacillus cereus at […] degC measured after 72 hr by microdilution method). Conditions: not given.
Type: functional
Method in brief: as §1

| SMILES | MBC [µM] |
| --- | --- |
| COc1cc(Cc2nnc(Nc3ccc([N+](=O)[O-])cc3)s2)c(S(=O)(=O)N2CCCC2)cc1OC | 39.6 (≈ 20 µg/mL) |

The molecules below were run on Pseudomonas aeruginosa (assay: Antibacterial activity against Pseudomonas aeruginosa ATCC 27853 at […] degC measured after 72 hr by microdilution method). Conditions: ATCC 27853, 72 h.
Type: functional
Method in brief: as §1

| SMILES | MBC [µM] |
| --- | --- |
| COc1cc(Cc2nnc(Nc3ccc([N+](=O)[O-])cc3)s2)c(S(=O)(=O)N2CCCC2)cc1OC | 39.6 (≈ 20 µg/mL) |

These molecules were tested on Proteus mirabilis (assay: Antibacterial activity against Proteus mirabilis at […] degC measured after 24 hr by microdilution method). Conditions: not given.
Type: functional
Method in brief: as §2

| MIC [µM] | SMILES |
| --- | --- |
| 39.6 (≈ 20 µg/mL) | COc1cc(Cc2nnc(Nc3ccc([N+](=O)[O-])cc3)s2)c(S(=O)(=O)N2CCCC2)cc1OC |

What follows are molecules tested on Listeria monocytogenes (assay: Antibacterial activity against Listeria monocytogenes NCTC 7973 at […] degC measured after 24 hr by microdilution method). Conditions: NCTC 7973, 24 h.
Type: functional
Method in brief: as §2

| MIC [µM] | SMILES |
| --- | --- |
| 19.8 (≈ 10 µg/mL) | COc1cc(Cc2nnc(Nc3ccc([N+](=O)[O-])cc3)s2)c(S(=O)(=O)N2CCCC2)cc1OC |

The molecules below were run on Bacillus cereus (assay: Antibacterial activity against clinical isolate Bacillus cereus at […] degC measured after 24 hr by microdilution method). Conditions: not given.
Type: functional
Method in brief: as §2

| MIC [µM] | SMILES |
| --- | --- |
| 19.8 (≈ 10 µg/mL) | COc1cc(Cc2nnc(Nc3ccc([N+](=O)[O-])cc3)s2)c(S(=O)(=O)N2CCCC2)cc1OC |

What follows are molecules tested on Staphylococcus aureus (assay: Antibacterial activity against Staphylococcus aureus ATCC 6538 at […] degC measured after 24 hr by microdilution method). Conditions: ATCC 6538, 24 h.
Type: functional
Method in brief: as §2

| MIC [µM] | SMILES |
| --- | --- |
| 19.8 (≈ 10 µg/mL) | COc1cc(Cc2nnc(Nc3ccc([N+](=O)[O-])cc3)s2)c(S(=O)(=O)N2CCCC2)cc1OC |

The molecules below were run on Aspergillus fumigatus (assay: Antifungal activity against plant isolate Aspergillus fumigatus at 28 degC measured after 72 hr by microdilution method). Conditions: not given.
Type: functional
Method in brief: (§3)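 Fungi were kept on malt agar at 4 °C. Spores were washed off with sterile 0.85% saline containing 0.1% Tween 80 and adjusted to about 1.0×10⁵ per well. Compounds were dissolved in DMSO (1 mg/ml stock) and serially diluted in malt broth with inoculum in 96-well plates, 72 h at 28 °C, for MIC. MFC came from subculture into fresh broth for a further 72 h at 28 °C.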

| SMILES | MFC [µM] | MIC [µM] |
| --- | --- | --- |
| COc1cc(Cc2nnc(Nc3ccc([N+](=O)[O-])cc3)s2)c(S(=O)(=O)N2CCCC2)cc1OC | 19.8 (≈ 10 µg/mL) | 9.9 (≈ 5.01 µg/mL) |

The molecules below were run on Fulvia fulva (assay: Antifungal activity against Passalora fulva TK5318 at 28 degC measured after 72 hr by microdilution method). Conditions: TK5318, 72 h.
Type: functional
Method in brief: as §3

| MIC [µM] | SMILES | MFC [µM] |
| --- | --- | --- |
| 9.9 (≈ 5.01 µg/mL) | COc1cc(Cc2nnc(Nc3ccc([N+](=O)[O-])cc3)s2)c(S(=O)(=O)N2CCCC2)cc1OC | 19.8 (≈ 10 µg/mL) |

What follows are molecules tested on Salmonella typhimurium (assay: Antibacterial activity against Salmonella enterica subsp. enterica serovar Typhimurium ATCC 13311 at […] degC measured after 24 hr by microdilution method). Conditions: ATCC 13311, 24 h.
Type: functional
Method in brief: as §2

| MIC [µM] | SMILES |
| --- | --- |
| 39.6 (≈ 20 µg/mL) | COc1cc(Cc2nnc(Nc3ccc([N+](=O)[O-])cc3)s2)c(S(=O)(=O)N2CCCC2)cc1OC |

Each molecule was assayed on Micrococcus flavus (assay: Antibacterial activity against Micrococcus flavus ATCC 10240 at […] degC measured after 72 hr by microdilution method). Conditions: ATCC 10240, 72 h.
Type: functional
Method in brief: as §1

| SMILES | MBC [µM] |
| --- | --- |
| COc1cc(Cc2nnc(Nc3ccc([N+](=O)[O-])cc3)s2)c(S(=O)(=O)N2CCCC2)cc1OC | 39.6 (≈ 20 µg/mL) |

What follows are molecules tested on Proteus mirabilis (assay: Antibacterial activity against Proteus mirabilis at […] degC measured after 72 hr by microdilution method). Conditions: not given.
Type: functional
Method in brief: as §1

| SMILES | MBC [µM] |
| --- | --- |
| COc1cc(Cc2nnc(Nc3ccc([N+](=O)[O-])cc3)s2)c(S(=O)(=O)N2CCCC2)cc1OC | 79.2 (≈ 40 µg/mL) |

The molecules below were run on Pseudomonas aeruginosa (assay: Antibacterial activity against Pseudomonas aeruginosa ATCC 27853 at […] degC measured after 24 hr by microdilution method). Conditions: ATCC 27853, 24 h.
Type: functional
Method in brief: as §2

| MIC [µM] | SMILES |
| --- | --- |
| 19.8 (≈ 10 µg/mL) | COc1cc(Cc2nnc(Nc3ccc([N+](=O)[O-])cc3)s2)c(S(=O)(=O)N2CCCC2)cc1OC |

Each molecule was assayed on Aspergillus versicolor (assay: Antifungal activity against Aspergillus versicolor ATCC 11730 at 28 degC measured after 72 hr by microdilution method). Conditions: ATCC 11730, 72 h.
Type: functional
Method in brief: as §3

| MIC [µM] | SMILES | MFC [µM] |
| --- | --- | --- |
| 19.8 (≈ 10 µg/mL) | COc1cc(Cc2nnc(Nc3ccc([N+](=O)[O-])cc3)s2)c(S(=O)(=O)N2CCCC2)cc1OC | 39.6 (≈ 20 µg/mL) |

The molecules below were run on Escherichia coli (assay: Antibacterial activity against Escherichia coli ATCC 35210 at […] degC measured after 24 hr by microdilution method). Conditions: ATCC 35210, 24 h.
Type: functional
Method in brief: as §2

| MIC [µM] | SMILES |
| --- | --- |
| 19.8 (≈ 10 µg/mL) | COc1cc(Cc2nnc(Nc3ccc([N+](=O)[O-])cc3)s2)c(S(=O)(=O)N2CCCC2)cc1OC |

These molecules were tested on Penicillium ochrochloron (assay: Antifungal activity against Penicillium ochrochloron ATCC 9112 at 28 degC measured after 72 hr by microdilution method). Conditions: ATCC 9112, 72 h.
Type: functional
Method in brief: as §3

| MIC [µM] | SMILES | MFC [µM] |
| --- | --- | --- |
| 19.8 (≈ 10 µg/mL) | COc1cc(Cc2nnc(Nc3ccc([N+](=O)[O-])cc3)s2)c(S(=O)(=O)N2CCCC2)cc1OC | 39.6 (≈ 20 µg/mL) |

Each molecule was assayed on Salmonella typhimurium (assay: Antibacterial activity against Salmonella enterica subsp. enterica serovar TyphimuriumATCC 13311 at […] degC measured after 72 hr by microdilution method). Conditions: ATCC 13311, 72 h.
Type: functional, Salmonella enterica subsp. enterica serovar Typhimurium
Method in brief: as §1

| SMILES | MBC [µM] |
| --- | --- |
| COc1cc(Cc2nnc(Nc3ccc([N+](=O)[O-])cc3)s2)c(S(=O)(=O)N2CCCC2)cc1OC | 79.2 (≈ 40 µg/mL) |

Each molecule was assayed on Aspergillus niger (assay: Antifungal activity against Aspergillus niger ATCC 6275 at 28 degC measured after 72 hr by microdilution method). Conditions: ATCC 6275, 72 h.
Type: functional
Method in brief: as §3

| MIC [µM] | SMILES | MFC [µM] |
| --- | --- | --- |
| 19.8 (≈ 10 µg/mL) | COc1cc(Cc2nnc(Nc3ccc([N+](=O)[O-])cc3)s2)c(S(=O)(=O)N2CCCC2)cc1OC | 39.6 (≈ 20 µg/mL) |

What follows are molecules tested on Talaromyces funiculosus (assay: Antifungal activity against Talaromyces funiculosus ATCC 36839 at 28 degC measured after 72 hr by microdilution method). Conditions: ATCC 36839, 72 h.
Type: functional
Method in brief: as §3

| MIC [µM] | SMILES | MFC [µM] |
| --- | --- | --- |
| 9.9 (≈ 5.01 µg/mL) | COc1cc(Cc2nnc(Nc3ccc([N+](=O)[O-])cc3)s2)c(S(=O)(=O)N2CCCC2)cc1OC | 19.8 (≈ 10 µg/mL) |

Each molecule was assayed on Trichoderma viride (assay: Antifungal activity against Hypocrea rufa IAM 5061 at 28 degC measured after 72 hr by microdilution method). Conditions: IAM 5061, 72 h.
Type: functional
Method in brief: as §3

| MIC [µM] | SMILES | MFC [µM] |
| --- | --- | --- |
| 9.9 (≈ 5.01 µg/mL) | COc1cc(Cc2nnc(Nc3ccc([N+](=O)[O-])cc3)s2)c(S(=O)(=O)N2CCCC2)cc1OC | 19.8 (≈ 10 µg/mL) |

The molecules below were run on Staphylococcus aureus (assay: Antibacterial activity against Staphylococcus aureus ATCC 6538 at […] degC measured after 72 hr by microdilution method). Conditions: ATCC 6538, 72 h.
Type: functional
Method in brief: as §1

| SMILES | MBC [µM] |
| --- | --- |
| COc1cc(Cc2nnc(Nc3ccc([N+](=O)[O-])cc3)s2)c(S(=O)(=O)N2CCCC2)cc1OC | 39.6 (≈ 20 µg/mL) |

Each molecule was assayed on Aspergillus flavus (assay: Antifungal activity against Aspergillus flavus ATCC 9643 at 28 degC measured after 72 hr by microdilution method). Conditions: ATCC 9643, 72 h.
Type: functional
Method in brief: as §3

| MIC [µM] | SMILES | MFC [µM] |
| --- | --- | --- |
| 19.8 (≈ 10 µg/mL) | COc1cc(Cc2nnc(Nc3ccc([N+](=O)[O-])cc3)s2)c(S(=O)(=O)N2CCCC2)cc1OC | 39.6 (≈ 20 µg/mL) |

What follows are molecules tested on Listeria monocytogenes (assay: Antibacterial activity against Listeria monocytogenes NCTC 7973 at […] degC measured after 72 hr by microdilution method). Conditions: NCTC 7973, 72 h.
Type: functional
Method in brief: as §1

| SMILES | MBC [µM] |
| --- | --- |
| COc1cc(Cc2nnc(Nc3ccc([N+](=O)[O-])cc3)s2)c(S(=O)(=O)N2CCCC2)cc1OC | 39.6 (≈ 20 µg/mL) |
